Reference: ChEMBL document CHEMBL4325842, “Design, synthesis, and biological evaluation of novel aminopyrimidinylisoindolines as AXL kinase inhibitors” (Bioorg Med Chem Lett, 2018)

Tests used:
U-87 MG = experiment: Antiproliferative activity against human U87MG cells after 2 days by spectrophotometric analysis; assay type: functional, U-87MG ATCC; conditions: 48 h
HepG2 = experiment: Antiproliferative activity against human HepG2 cells after 2 days by spectrophotometric analysis; assay type: functional; conditions: HepG2, 48 h
A549 = experiment: Antiproliferative activity against human A549 cells after 2 days by spectrophotometric analysis; assay type: functional; conditions: A549, 48 h
HeLa = experiment: Antiproliferative activity against human HeLa cells after 2 days by spectrophotometric analysis; assay type: functional; conditions: 48 h
How it was run: (§1)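 Cells from ATCC were kept in RPMI 1640 with 5% FBS. They were exposed to graded concentrations in DMSO/RPMI for 48 h at 37 C under 5% CO2, then fixed with 50% trichloroacetic acid. Cellular protein was read at 540 nm at time zero and at 48 h, with and without compound. TGI (100% growth inhibition) was taken from the concentration-response curve.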

[1] = target: T1, Tyrosine-protein kinase receptor UFO (Homo sapiens, UniProt P30530); experiment: Inhibition of N-terminal His-tagged recombinant human AXL (473 to end amino acids) expressed by baculovirus in Sf9 cells using axltide substrate and ATP by ADP-Glo luminescence assay
T1 sequence (P30530 whole entry): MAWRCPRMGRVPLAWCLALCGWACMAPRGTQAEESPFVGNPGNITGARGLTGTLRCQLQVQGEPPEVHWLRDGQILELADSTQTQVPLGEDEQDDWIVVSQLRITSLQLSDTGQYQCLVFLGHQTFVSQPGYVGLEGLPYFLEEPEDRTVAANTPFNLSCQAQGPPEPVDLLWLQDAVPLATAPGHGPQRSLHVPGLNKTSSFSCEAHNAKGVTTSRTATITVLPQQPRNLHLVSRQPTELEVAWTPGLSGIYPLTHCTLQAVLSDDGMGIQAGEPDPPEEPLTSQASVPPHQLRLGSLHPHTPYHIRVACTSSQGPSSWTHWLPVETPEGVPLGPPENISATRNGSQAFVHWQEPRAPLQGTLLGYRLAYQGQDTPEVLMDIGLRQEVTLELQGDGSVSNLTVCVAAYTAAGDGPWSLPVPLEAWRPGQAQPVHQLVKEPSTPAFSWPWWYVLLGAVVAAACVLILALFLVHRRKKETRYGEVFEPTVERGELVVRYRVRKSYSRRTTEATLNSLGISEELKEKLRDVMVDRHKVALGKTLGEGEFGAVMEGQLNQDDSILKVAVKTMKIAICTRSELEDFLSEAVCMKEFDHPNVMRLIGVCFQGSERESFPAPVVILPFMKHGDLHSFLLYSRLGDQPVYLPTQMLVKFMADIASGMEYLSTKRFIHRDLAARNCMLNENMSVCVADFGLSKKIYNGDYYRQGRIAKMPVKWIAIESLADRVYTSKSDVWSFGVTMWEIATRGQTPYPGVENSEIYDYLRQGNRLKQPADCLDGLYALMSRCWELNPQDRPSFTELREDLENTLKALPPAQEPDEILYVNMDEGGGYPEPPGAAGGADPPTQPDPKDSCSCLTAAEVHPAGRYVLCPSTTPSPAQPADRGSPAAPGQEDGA

OVCAR-3 = experiment: Antiproliferative activity against human OVCAR3 cells after 2 days by spectrophotometric analysis; assay type: functional; conditions: OVCAR-3, 48 h; how it was run: as §1

Structure (SMILES) | GI50 (U-87 MG) [µM] | GI50 (HepG2) [µM] | GI50 (A549) [µM] | GI50 (HeLa) [µM] | IC50 [1] [µM] | GI50 (OVCAR-3) [µM]
CN(c1cccc2c1CN(c1nc(Nc3ccc(Nc4ccccc4)cc3)ncc1C(F)(F)F)C2)S(C)(=O)=O | 29.8 | 8.6 | 6.2 | 7.3 | > 20 | > 50
CN(c1cccc2c1CN(c1nc(Nc3ccc(C(F)(F)F)cc3)ncc1C(F)(F)F)C2)S(C)(=O)=O | > 30 | > 30 | > 30 | > 30 | > 20 | > 30
COc1ccc(Nc2ncc(C(F)(F)F)c(N3Cc4cccc(N(C)S(C)(=O)=O)c4C3)n2)cc1C(F)(F)F | 29.4 | > 30 | > 30 | 14 | > 20 | > 30
Cc1cc(C)cc(Nc2ncc(C(F)(F)F)c(N3Cc4cccc(N(C)S(C)(=O)=O)c4C3)n2)c1 | > 30 | > 30 | > 30 | > 30 | > 20 | > 30
Cc1ccc(Nc2ncc(C(F)(F)F)c(N3Cc4cccc(N(C)S(C)(=O)=O)c4C3)n2)c(Cl)c1 | > 30 | > 30 | > 30 | 10.9 | > 20 | > 30
CN(c1cccc2c1CN(c1nc(Nc3ccc(Cl)c(C(F)(F)F)c3)ncc1C(F)(F)F)C2)S(C)(=O)=O | > 30 | 16 | 15.2 | 11.1 | > 20 | > 50
CN(c1cccc2c1CN(c1nc(Nc3ccccc3N3CCOCC3)ncc1C(F)(F)F)C2)S(C)(=O)=O | > 30 | > 30 | > 30 | 23.9 | > 20 | > 50
COc1cc(Nc2ncc(C(F)(F)F)c(N3Cc4cccc(N(C)S(C)(=O)=O)c4C3)n2)c(OC)cc1Cl | 6.2 | 25.6 | 7.3 | 16.5 | > 20 | > 30
COc1cc(Nc2ncc(C(F)(F)F)c(N3Cc4cccc(N(C)S(C)(=O)=O)c4C3)n2)cc(C(F)(F)F)c1 | > 30 | 22.1 | > 30 | 5.1 |  | > 30
Cc1ccc(Nc2ncc(C(F)(F)F)c(N3Cc4cccc(N(C)S(C)(=O)=O)c4C3)n2)c(C)c1 | > 30 | 19.1 | 20.7 | 10.6 |  | > 30
Cc1cc(Cl)ccc1Nc1ncc(C(F)(F)F)c(N2Cc3cccc(N(C)S(C)(=O)=O)c3C2)n1 | 28.3 | 19.6 | 25.5 | 17.4 | > 20 | > 30
Cc1ccc(Nc2ncc(C(F)(F)F)c(N3Cc4cccc(N(C)S(C)(=O)=O)c4C3)n2)cc1C | > 30 | > 30 | > 30 | > 30 | > 20 | > 30
CN(c1cccc2c1CN(c1nc(Nc3cccc(Oc4ccccc4)c3)ncc1C(F)(F)F)C2)S(C)(=O)=O | 19.5 | 23 | 19 | 4.3 |  | 24.9
CN(c1ncccc1CNc1nc(Nc2ccc3c(c2)CC(=O)N3)ncc1C(F)(F)F)S(C)(=O)=O | 3.7 | 1.2 | 2.1 | 1.7 |  | 1.8
Cc1cc(F)ccc1Nc1ncc(C(F)(F)F)c(N2Cc3cccc(N(C)S(C)(=O)=O)c3C2)n1 | > 30 | 16.8 | > 30 | 6.5 |  | > 30
CN(c1cccc2c1CN(c1nc(Nc3ccc4c(c3)OCO4)ncc1C(F)(F)F)C2)S(C)(=O)=O | > 30 | 9.8 | 12.1 | 6.3 |  | > 30
COc1cc(N2CCN(C(C)=O)CC2)ccc1Nc1ncc(C(F)(F)F)c(N2Cc3cccc(N(C)S(C)(=O)=O)c3C2)n1 | 4.7 | 3.8 | 3.3 | 1.3 |  | 1.6
COc1ccc(C(F)(F)F)cc1Nc1ncc(C(F)(F)F)c(N2Cc3cccc(N(C)S(C)(=O)=O)c3C2)n1 | > 30 | > 30 | > 30 | 17.2 | > 20 | > 30
CN(c1cccc2c1CN(c1nc(Nc3ccc(N4CCOCC4)cc3)ncc1C(F)(F)F)C2)S(C)(=O)=O | 6.8 | 1.9 | 2.5 | 0.79 |  | 2.4
CN(c1cccc2c1CN(c1nc(Nc3cccc(C(F)(F)F)c3)ncc1C(F)(F)F)C2)S(C)(=O)=O | > 30 | > 30 | > 30 | 5.3 |  | > 30
CN(c1cccc2c1CN(c1nc(Nc3cc(Cl)cc(C(F)(F)F)c3)ncc1C(F)(F)F)C2)S(C)(=O)=O | 5.5 | 9.9 | 6.7 | 4.3 | > 30 | 21.5
COc1cc(Nc2ncc(C(F)(F)F)c(N3Cc4cccc(N(C)S(C)(=O)=O)c4C3)n2)cc(OC)c1 | > 30 | 1.8 | 24.8 | 7 |  | 0.63
CN(c1cccc2c1CN(c1nc(Nc3cc(C(F)(F)F)cc(C(F)(F)F)c3)ncc1C(F)(F)F)C2)S(C)(=O)=O | 16.8 | 10.3 | > 30 | 9.2 | > 20 | > 30
